Data: ChEMBL document CHEMBL1806428, “Design and synthesis of spiro derivatives of parthenin as novel anti-cancer agents” (Eur J Med Chem, 2011)
Several values for one entry are separate records, joined by “and”; a condition that tells them apart may be missing. Equal values may be shown once. Each block holds one molecule with its values, some of them ahead of it.

Assays:
DU-145 = assay: Cytotoxicity against human DU145 cells assessed as cell growth after 48 hrs by sulforhodamine B assay; assay type: functional, cell-based
Outline: (§1)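 Log-phase cells seeded at 10^4/well and allowed to attach for 24 h at 37 °C, 5% CO2. Exposed for 48 h to 0.1–100 (1:10 serial dilutions), four replicate wells per condition. Fixed with cold 50% TCA for 1 h at 4 °C, stained with sulforhodamine B, dye dissolved in Tris, OD read at 540 nm. Blank-subtracted growth expressed relative to untreated cells (100%); IC50 reported.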

PC-3 = assay: Cytotoxicity against human PC3 cells assessed as cell growth after 48 hrs by sulforhodamine B assay; assay type: functional, cell-based; outline: as §1
SW-620 = assay: Cytotoxicity against human SW620 cells assessed as cell growth after 48 hrs by sulforhodamine B assay; assay type: functional, cell-based; outline: as §1
[1] = Partition coefficient, log P of the compound; assay type: physicochemical; settings: octanol/water

SMILES: COc1cccc(C2C[C@@]3(ON2c2ccccc2)C(=O)O[C@@H]2[C@H]3CC[C@H](C)[C@]3(O)C=CC(=O)[C@@]23C)c1 (stereo not given in full)
IC50 (DU-145; Homo sapiens, DU-145, 48 h): 10 µM
IC50 (DU-145; du-145): 11 µM
IC50 (PC-3; Homo sapiens, PC-3, 48 h): 12 µM
IC50 (PC-3; pc-3): 9 µM
IC50 (SW-620; Homo sapiens, SW-620, 48 h): 7.5 µM
IC50 (SW-620; sw-620): 6.6 µM

SMILES: C[C@H]1CC[C@@H]2[C@@H](OC(=O)[C@]23CC(c2ccccc2F)N(c2ccccc2)O3)[C@]2(C)C(=O)C=C[C@@]12O (stereo not given in full)
IC50 (DU-145; Homo sapiens, DU-145, 48 h): 4.1 µM
IC50 (DU-145; du-145): 6 µM
IC50 (PC-3; Homo sapiens, PC-3, 48 h): 2.7 µM
IC50 (PC-3; pc-3): 2.5 µM
IC50 (SW-620; Homo sapiens, SW-620, 48 h): 9 µM
IC50 (SW-620; sw-620): 10.2 µM

logP [1]: 3.98
SMILES: COc1ccc(C2C[C@@]3(ON2c2ccccc2)C(=O)O[C@@H]2[C@H]3CC[C@H](C)[C@]3(O)C=CC(=O)[C@@]23C)cc1Br (mixture of isomers)

logP [1]: 3.72
SMILES: C[C@H]1CC[C@@H]2[C@@H](OC(=O)[C@]23CC(c2c(F)c(F)c(F)c(F)c2F)N(c2ccccc2)O3)[C@]2(C)C(=O)C=C[C@@]12O (mixture of isomers)

SMILES: C[C@H]1CC[C@@H]2[C@@H](OC(=O)[C@]23CC(c2c(F)c(F)c(F)c(F)c2F)N(c2ccccc2)O3)[C@]2(C)C(=O)C=C[C@@]12O (stereo not given in full)
IC50 (DU-145; Homo sapiens, DU-145, 48 h): 9.3 µM
IC50 (DU-145; du-145): 6.1 µM
IC50 (PC-3; Homo sapiens, PC-3, 48 h): 5.6 µM
IC50 (PC-3; pc-3): 5 µM
IC50 (SW-620; Homo sapiens, SW-620, 48 h): 3 µM
IC50 (SW-620; sw-620): 5.5 µM

SMILES: Cc1ccccc1C1C[C@@]2(ON1c1ccccc1)C(=O)O[C@@H]1[C@H]2CC[C@H](C)[C@]2(O)C=CC(=O)[C@@]12C (stereo not given in full)
IC50 (DU-145; Homo sapiens, DU-145, 48 h): 4.5 µM
IC50 (DU-145; du-145): 5.1 µM
IC50 (PC-3; Homo sapiens, PC-3, 48 h): 15 µM
IC50 (SW-620; Homo sapiens, SW-620, 48 h): 12 µM
IC50 (SW-620; sw-620): 9 µM

logP [1]: 2.94
SMILES: C[C@H]1CC[C@@H]2[C@@H](OC(=O)[C@]23CC(c2ccc(C#N)cc2)N(c2ccccc2)O3)[C@]2(C)C(=O)C=C[C@@]12O (mixture of isomers)

SMILES: C[C@H]1CC[C@@H]2[C@@H](OC(=O)[C@]23CC(c2ccc(C#N)cc2)N(c2ccccc2)O3)[C@]2(C)C(=O)C=C[C@@]12O (stereo not given in full)
IC50 (DU-145; Homo sapiens, DU-145, 48 h): 5 µM
IC50 (DU-145; du-145): 7 µM
IC50 (PC-3; Homo sapiens, PC-3, 48 h): 4.8 µM
IC50 (PC-3; pc-3): 9.1 µM
IC50 (SW-620; Homo sapiens, SW-620, 48 h): 4.8 µM
IC50 (SW-620; sw-620): 5 µM

SMILES: C[C@H]1CC[C@@H]2[C@@H](OC(=O)[C@]23CC(c2c(F)cccc2F)N(c2ccccc2)O3)[C@]2(C)C(=O)C=C[C@@]12O (stereo not given in full)
IC50 (DU-145; Homo sapiens, DU-145, 48 h): 12 µM
IC50 (DU-145; du-145): 9 µM
IC50 (PC-3; Homo sapiens, PC-3, 48 h): 2.5 µM
IC50 (PC-3; pc-3): 2.3 µM
IC50 (SW-620; Homo sapiens, SW-620, 48 h): 5 µM
IC50 (SW-620; sw-620): 7.2 µM

logP [1]: 3.35
SMILES: C[C@H]1CC[C@@H]2[C@@H](OC(=O)[C@]23CC(c2ccccc2F)N(c2ccccc2)O3)[C@]2(C)C(=O)C=C[C@@]12O (mixture of isomers)

SMILES: C[C@H]1CC[C@@H]2[C@@H](OC(=O)[C@]23CC(c2ccc([N+](=O)[O-])cc2)N(c2ccccc2)O3)[C@]2(C)C(=O)C=C[C@@]12O (stereo not given in full)
IC50 (DU-145; Homo sapiens, DU-145, 48 h): 5.6 µM
IC50 (DU-145; du-145): 6 µM
IC50 (PC-3; Homo sapiens, PC-3, 48 h): 8.4 µM
IC50 (PC-3; pc-3): 9.3 µM
IC50 (SW-620; Homo sapiens, SW-620, 48 h): 5.7 µM
IC50 (SW-620; sw-620): 5.1 µM

logP [1]: 3.87
SMILES: C[C@H]1CC[C@@H]2[C@@H](OC(=O)[C@]23CC(c2ccccc2Cl)N(c2ccccc2)O3)[C@]2(C)C(=O)C=C[C@@]12O (mixture of isomers)

logP [1]: 3.35
SMILES: C[C@H]1CC[C@@H]2[C@@H](OC(=O)[C@]23CC(c2cccc(F)c2)N(c2ccccc2)O3)[C@]2(C)C(=O)C=C[C@@]12O (mixture of isomers)

logP [1]: 3.35
SMILES: C[C@H]1CC[C@@H]2[C@@H](OC(=O)[C@]23CC(c2ccc(F)cc2)N(c2ccccc2)O3)[C@]2(C)C(=O)C=C[C@@]12O (mixture of isomers)

SMILES: COc1ccc(C2C[C@@]3(ON2c2ccccc2)C(=O)O[C@@H]2[C@H]3CC[C@H](C)[C@]3(O)C=CC(=O)[C@@]23C)cc1Br (stereo not given in full)
IC50 (DU-145; Homo sapiens, DU-145, 48 h): 6.3 µM
IC50 (DU-145; du-145): 5.4 µM
IC50 (PC-3; Homo sapiens, PC-3, 48 h): 5.7 µM
IC50 (PC-3; pc-3): 8.1 µM
IC50 (SW-620; Homo sapiens, SW-620, 48 h): 6.8 µM
IC50 (SW-620; sw-620): 9 µM

SMILES: C[C@H]1CC[C@@H]2[C@@H](OC(=O)[C@]23CC(c2cccc(Cl)c2)N(c2ccccc2)O3)[C@]2(C)C(=O)C=C[C@@]12O (stereo not given in full)
IC50 (DU-145; Homo sapiens, DU-145, 48 h): 7.4 µM
IC50 (DU-145; du-145): 6 µM
IC50 (PC-3; Homo sapiens, PC-3, 48 h): 8.2 µM
IC50 (PC-3; pc-3): 12 µM
IC50 (SW-620; Homo sapiens, SW-620, 48 h): 6.1 µM
IC50 (SW-620; sw-620): 10.5 µM

SMILES: C[C@H]1CC[C@@H]2[C@@H](OC(=O)[C@]23CC(c2ccccc2)N(c2ccccc2)O3)[C@]2(C)C(=O)C=C[C@@]12O (stereo not given in full)
IC50 (DU-145; Homo sapiens, DU-145, 48 h): 5.6 µM
IC50 (DU-145; du-145): 6.5 µM
IC50 (PC-3; Homo sapiens, PC-3, 48 h): 5.7 µM
IC50 (PC-3; pc-3): 9 µM
IC50 (SW-620; Homo sapiens, SW-620, 48 h): 5.3 µM
IC50 (SW-620; sw-620): 6 µM

logP [1]: 3.19
SMILES: C[C@H]1CC[C@@H]2[C@@H](OC(=O)[C@]23CC(c2ccccc2)N(c2ccccc2)O3)[C@]2(C)C(=O)C=C[C@@]12O (mixture of isomers)

logP [1]: 3.15
SMILES: C[C@H]1CC[C@@H]2[C@@H](OC(=O)[C@]23CC(c2ccc([N+](=O)[O-])cc2)N(c2ccccc2)O3)[C@]2(C)C(=O)C=C[C@@]12O (mixture of isomers)

logP [1]: 4.45
SMILES: C[C@H]1CC[C@@H]2[C@@H](OC(=O)[C@]23CC(c2c(Cl)cccc2Cl)N(c2ccccc2)O3)[C@]2(C)C(=O)C=C[C@@]12O (mixture of isomers)

SMILES: C[C@H]1CC[C@@H]2[C@@H](OC(=O)[C@]23CC(c2ccc(Br)cc2)N(c2ccccc2)O3)[C@]2(C)C(=O)C=C[C@@]12O (stereo not given in full)
IC50 (DU-145; Homo sapiens, DU-145, 48 h): 5.3 µM
IC50 (DU-145; du-145): 4.2 µM
IC50 (PC-3; pc-3): 5.8 µM and 2.3 µM
IC50 (SW-620; Homo sapiens, SW-620, 48 h): 6.7 µM
IC50 (SW-620; sw-620): 8.1 µM

SMILES: C[C@H]1CC[C@@H]2[C@@H](OC(=O)[C@]23CC(c2ccc(Cl)cc2)N(c2ccccc2)O3)[C@]2(C)C(=O)C=C[C@@]12O (stereo not given in full)
IC50 (DU-145; Homo sapiens, DU-145, 48 h): 7 µM
IC50 (DU-145; du-145): 6 µM
IC50 (PC-3; Homo sapiens, PC-3, 48 h): 7.8 µM
IC50 (PC-3; pc-3): 12 µM
IC50 (SW-620; Homo sapiens, SW-620, 48 h): 7.5 µM
IC50 (SW-620; sw-620): 5.1 µM

SMILES: C[C@H]1CC[C@@H]2[C@@H](OC(=O)[C@]23CC(c2ccc(F)cc2)N(c2ccccc2)O3)[C@]2(C)C(=O)C=C[C@@]12O (stereo not given in full)
IC50 (DU-145; Homo sapiens, DU-145, 48 h): 6.4 µM
IC50 (DU-145; du-145): 5 µM
IC50 (PC-3; pc-3): 5.7 µM and 12 µM
IC50 (SW-620; Homo sapiens, SW-620, 48 h): 7.3 µM
IC50 (SW-620; sw-620): 6 µM

SMILES: C[C@H]1CC[C@@H]2[C@@H](OC(=O)[C@]23CC(c2ccccc2Cl)N(c2ccccc2)O3)[C@]2(C)C(=O)C=C[C@@]12O (stereo not given in full)
IC50 (DU-145; Homo sapiens, DU-145, 48 h): 6 µM
IC50 (DU-145; du-145): 4.1 µM
IC50 (PC-3; Homo sapiens, PC-3, 48 h): 3.5 µM
IC50 (PC-3; pc-3): 6.3 µM
IC50 (SW-620; Homo sapiens, SW-620, 48 h): 5.5 µM
IC50 (SW-620; sw-620): 9.2 µM

SMILES: C[C@H]1CC[C@@H]2[C@@H](OC(=O)[C@]23CC(c2c(Cl)cccc2Cl)N(c2ccccc2)O3)[C@]2(C)C(=O)C=C[C@@]12O (stereo not given in full)
IC50 (DU-145; Homo sapiens, DU-145, 48 h): 9 µM
IC50 (DU-145; du-145): 6.3 µM
IC50 (PC-3; Homo sapiens, PC-3, 48 h): 2.4 µM
IC50 (PC-3; pc-3): 4.2 µM
IC50 (SW-620; Homo sapiens, SW-620, 48 h): 3 µM
IC50 (SW-620; sw-620): 5 µM

SMILES: C[C@H]1CC[C@@H]2[C@@H](OC(=O)[C@]23CC(c2cccc(F)c2)N(c2ccccc2)O3)[C@]2(C)C(=O)C=C[C@@]12O (stereo not given in full)
IC50 (DU-145; Homo sapiens, DU-145, 48 h): 5 µM
IC50 (DU-145; du-145): 8.1 µM
IC50 (PC-3; Homo sapiens, PC-3, 48 h): 4.8 µM
IC50 (PC-3; pc-3): 9 µM
IC50 (SW-620; Homo sapiens, SW-620, 48 h): 4.8 µM
IC50 (SW-620; sw-620): 5.1 µM

SMILES: COc1ccc(C2C[C@@]3(ON2c2ccccc2)C(=O)O[C@@H]2[C@H]3CC[C@H](C)[C@]3(O)C=CC(=O)[C@@]23C)cc1 (stereo not given in full)
IC50 (DU-145; Homo sapiens, DU-145, 48 h): 6.4 µM
IC50 (DU-145; du-145): 7.1 µM
IC50 (PC-3; Homo sapiens, PC-3, 48 h): 5.7 µM
IC50 (PC-3; pc-3): 6 µM
IC50 (SW-620; Homo sapiens, SW-620, 48 h): 7.3 µM
IC50 (SW-620; sw-620): 4.2 µM

SMILES: Cc1ccc(C2C[C@@]3(ON2c2ccccc2)C(=O)O[C@@H]2[C@H]3CC[C@H](C)[C@]3(O)C=CC(=O)[C@@]23C)cc1 (stereo not given in full)
IC50 (DU-145; Homo sapiens, DU-145, 48 h): 8.1 µM
IC50 (DU-145; du-145): 6.3 µM
IC50 (PC-3; Homo sapiens, PC-3, 48 h): 8.5 µM
IC50 (PC-3; pc-3): 9.1 µM
IC50 (SW-620; Homo sapiens, SW-620, 48 h): 8.7 µM
IC50 (SW-620; sw-620): 9 µM
